ChEMBL document CHEMBL2157917, “Targeting conserved water molecules: design of 4-aryl-5-cyanopyrrolo[2,3-d]pyrimidine Hsp90 inhibitors using fragment-based screening and structure-based optimization” (Bioorg Med Chem, 2012)
“And” between values parts separate entries of the source, which are not always exact repeats. Equal entries are not always repeated.

Tests used:
[1] = biological target: Heat shock protein HSP 90-beta (Homo sapiens, UniProt P08238); experiment: Inhibition of fluorescently labeled VER51001 binding to full length human HSP90beta after 30 mins by fluorescence polarization assay
[2] = Binding affinity to HSP90 after 30 mins by ITC assay
In short: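 Isothermal titration calorimetry at 25 °C with stirring at 1000 rpm. Ligands came from a 20 mM DMSO stock and were run in dialysis buffer with 1% DMSO. Ligand 10 µM in the cell, protein 100–200 µM in the syringe, 8–16 injections at 300 s spacing. One-site fit.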

[3] = Binding affinity to hexa His-tagged HSP90 (9-236 aminoacids) by SPR assay
In short: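 NTA chip charged with 0.5 mM Ni2+, then 100 nM His-tagged HSP90 captured to about 1500 RU. Running buffer 10 mM HEPES pH 7.4, 150 mM NaCl, EDTA, 0.05% Tween-20, 1% DMSO. Surface was reloaded for each concentration. Double-referenced sensorgrams were fitted globally to a single-step kinetic model.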

HCT-116 = experiment: Antiproliferative activity against human HCT116 cells after 4 days by SRB method; assay type: functional; details: HCT-116, 96 h
BT-474 = experiment: Antiproliferative activity against human BT474 cells after 4 days by SRB method; assay type: functional; details: BT-474, 96 h
MDA-MB-468 = experiment: Antiproliferative activity against human MDA-MB-468 cells after 4 days by SRB method; assay type: functional; details: MDA-MB-468, 96 h
[4] = biological target: T1, Voltage-gated inwardly rectifying potassium channel KCNH2 (Homo sapiens, UniProt Q12809); experiment: Displacement of [3H]-dofetilide from human ERG
[5] = biological target: T1, Voltage-gated inwardly rectifying potassium channel KCNH2; experiment: Inhibition of human ERG expressed in HEK293 cells by voltage-clamp method; assay type: cell-based
[6] = AUC (0 to infinity) in Balb-C mouse plasma at 5 mg/kg, po; assay type: ADME, organism-based; parameters: time infinity, dose 5 mg/kg, route oral
UGT [7] = experiment: Intrinsic clearance in human liver microsomes assessed as UGT-mediated glucuronidation after 30 mins by LC-MS/MS analysis; assay type: ADME, Microsome; details: read-out: CLH
[8] = Cmax in Balb-C mouse plasma at 5 mg/kg, po; assay type: ADME, organism-based; parameters: dose 5 mg/kg, route oral
[9] = AUC (0 to infinity) in Balb-C mouse muscle at 5 mg/kg, po; assay type: ADME, organism-based, Muscle tissue; parameters: time infinity, dose 5 mg/kg, route oral
[10] = Ratio of drug level in kidney to plasma of Balb-C mouse at 5 mg/kg, po; assay type: ADME, organism-based; parameters: dose 5 mg/kg, route oral
[11] = Cmax in Balb-C mouse kidney at 5 mg/kg, po; assay type: ADME, organism-based; parameters: dose 5 mg/kg, route oral
[12] = Tmax in Balb-C mouse muscle at 5 mg/kg, po; assay type: ADME, organism-based, Muscle tissue; parameters: dose 5 mg/kg, route oral
[13] = Tmax in Balb-C mouse plasma at 5 mg/kg, po; assay type: ADME, organism-based; parameters: dose 5 mg/kg, route oral
[14] = Cmax in Balb-C mouse muscle at 5 mg/kg, po; assay type: ADME, organism-based, Muscle tissue; parameters: dose 5 mg/kg, route oral
[15] = AUC (0 to infinity) in Balb-C mouse kidney at 5 mg/kg, po; assay type: ADME, organism-based; parameters: time infinity, dose 5 mg/kg, route oral
[16] = Ratio of drug level in muscle to plasma of Balb-C mouse at 5 mg/kg, po; assay type: ADME, organism-based; parameters: dose 5 mg/kg, route oral
[17] = Half life in Balb-C mouse kidney at 5 mg/kg, po; assay type: ADME, organism-based; parameters: dose 5 mg/kg, route oral
[18] = Tmax in Balb-C mouse kidney at 5 mg/kg, po; assay type: ADME, organism-based; parameters: dose 5 mg/kg, route oral
[19] = Half life in Balb-C mouse plasma at 5 mg/kg, po; assay type: ADME, organism-based; parameters: dose 5 mg/kg, route oral
[20] = Half life in Balb-C mouse muscle at 5 mg/kg, po; assay type: ADME, organism-based, Muscle tissue; parameters: dose 5 mg/kg, route oral
UGT [21] = experiment: Intrinsic clearance in human liver microsomes assessed as UGT-mediated glucuronidation extraction ratio after 30 mins by LC-MS/MS analysis; assay type: ADME, Microsome; details: read-out: ERH
[22] = AUC (0 to 2 hrs ) in Balb-C mouse kidney at 5 mg/kg, po; assay type: ADME, organism-based; parameters: time < 2 hr, dose 5 mg/kg, route oral
[23] = AUC (0 to 2 hrs ) in Balb-C mouse plasma at 5 mg/kg, po; assay type: ADME, organism-based; parameters: time < 2 hr, dose 5 mg/kg, route oral

Heat shock protein HSP 90-beta, sequence (P08238 whole entry): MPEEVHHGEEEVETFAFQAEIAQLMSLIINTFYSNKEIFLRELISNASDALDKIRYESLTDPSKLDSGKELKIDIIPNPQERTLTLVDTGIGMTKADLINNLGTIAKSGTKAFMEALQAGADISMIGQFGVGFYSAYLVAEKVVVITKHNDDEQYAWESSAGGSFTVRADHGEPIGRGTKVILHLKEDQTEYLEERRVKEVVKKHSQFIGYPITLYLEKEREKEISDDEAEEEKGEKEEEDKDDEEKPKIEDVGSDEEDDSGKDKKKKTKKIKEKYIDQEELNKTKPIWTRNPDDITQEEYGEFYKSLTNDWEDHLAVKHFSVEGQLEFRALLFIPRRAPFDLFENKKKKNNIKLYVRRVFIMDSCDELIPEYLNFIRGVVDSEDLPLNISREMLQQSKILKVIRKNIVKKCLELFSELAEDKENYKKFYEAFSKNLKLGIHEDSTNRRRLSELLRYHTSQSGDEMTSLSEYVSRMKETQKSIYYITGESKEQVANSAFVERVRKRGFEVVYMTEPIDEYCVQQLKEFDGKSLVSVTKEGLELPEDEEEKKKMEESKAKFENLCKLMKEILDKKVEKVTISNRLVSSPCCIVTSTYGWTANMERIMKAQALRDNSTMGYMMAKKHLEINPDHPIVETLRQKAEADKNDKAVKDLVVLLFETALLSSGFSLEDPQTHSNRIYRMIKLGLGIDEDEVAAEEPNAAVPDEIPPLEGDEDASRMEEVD
T1 sequence (Q12809 whole entry): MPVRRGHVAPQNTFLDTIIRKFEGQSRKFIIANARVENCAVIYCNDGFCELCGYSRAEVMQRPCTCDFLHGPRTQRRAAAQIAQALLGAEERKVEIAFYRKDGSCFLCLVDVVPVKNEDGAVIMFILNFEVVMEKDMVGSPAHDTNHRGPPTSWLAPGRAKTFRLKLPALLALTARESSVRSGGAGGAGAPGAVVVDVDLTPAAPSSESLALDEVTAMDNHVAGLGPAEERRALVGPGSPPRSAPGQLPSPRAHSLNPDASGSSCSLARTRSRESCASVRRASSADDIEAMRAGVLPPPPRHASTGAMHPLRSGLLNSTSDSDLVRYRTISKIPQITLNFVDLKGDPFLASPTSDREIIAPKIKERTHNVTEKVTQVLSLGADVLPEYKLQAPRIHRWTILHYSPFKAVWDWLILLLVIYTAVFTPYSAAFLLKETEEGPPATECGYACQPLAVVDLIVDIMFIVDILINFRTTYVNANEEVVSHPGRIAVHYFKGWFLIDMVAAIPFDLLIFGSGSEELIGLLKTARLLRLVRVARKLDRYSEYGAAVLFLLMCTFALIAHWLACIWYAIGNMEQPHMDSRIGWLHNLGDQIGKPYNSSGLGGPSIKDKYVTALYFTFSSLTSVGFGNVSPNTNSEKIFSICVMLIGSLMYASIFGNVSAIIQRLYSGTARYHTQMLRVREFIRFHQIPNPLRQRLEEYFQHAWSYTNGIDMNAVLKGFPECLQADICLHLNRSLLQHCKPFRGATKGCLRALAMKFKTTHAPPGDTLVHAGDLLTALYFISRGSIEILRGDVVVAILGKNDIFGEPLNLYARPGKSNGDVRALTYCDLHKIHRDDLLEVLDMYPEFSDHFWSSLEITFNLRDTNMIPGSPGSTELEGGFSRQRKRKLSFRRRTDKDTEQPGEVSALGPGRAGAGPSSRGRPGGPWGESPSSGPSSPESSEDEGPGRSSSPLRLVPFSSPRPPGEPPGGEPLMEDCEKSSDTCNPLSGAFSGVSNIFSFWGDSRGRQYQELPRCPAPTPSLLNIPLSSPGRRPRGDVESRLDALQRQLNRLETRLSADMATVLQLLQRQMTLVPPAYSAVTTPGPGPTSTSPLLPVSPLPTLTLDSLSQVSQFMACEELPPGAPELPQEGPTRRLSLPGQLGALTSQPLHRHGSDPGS

Structure (SMILES)	Ki [1] [nM]	Kd [3] [nM]	GI50 (HCT-116) [nM]	GI50 (BT-474) [nM]	GI50 (MDA-MB-468) [nM]	further results
CSc1nc(-c2ccc(F)cc2C)c2c(C#N)c[nH]c2n1	358	430	–	–	–	Kd [2]: 251 nM
CSc1nc(-c2ccc(C)cc2C)c2c(C3CC3)c[nH]c2n1	> 50000	> 100000	–	–	–	–
CSc1nc(-c2ccc(C)cc2C)c2c(C(F)(F)F)c[nH]c2n1	2640	55000	–	–	–	–
CSc1nc(-c2ccc(C)cc2C)c2cc[nH]c2n1	> 200000	> 100000	–	–	–	–
CSc1nc(-c2ccc(Cl)cc2C)c2nc[nH]c2n1	661	> 20000	–	–	–	–
CSc1nc(-c2ccc(C#N)cc2)c2c(C#N)c[nH]c2n1	204	1220	–	–	–	–
CCc1nc(-c2ccc(F)cc2C)c2c(C#N)c[nH]c2n1	1720	2220	–	–	–	Kd [2]: 1830 nM
Cc1ccc(-c2ncnc3[nH]cc(C#N)c23)c(C)c1	2830	1880	–	–	–	Kd [2]: 1620 nM
COc1cc(Cl)c(-c2nc(SC(C)C)nc3[nH]cc(C#N)c23)cc1OCCN1CCC(F)(F)C1	172	–	–	388	–	–
CSc1nc(-c2ccc(C#N)cc2)c2cc[nH]c2n1	> 200000	> 100000	–	–	–	–
CSc1nc(-c2ccc(C#N)cc2)c2nc[nH]c2n1	24500	> 20000	–	–	–	–
CNc1nc(-c2ccc(F)cc2C)c2c(C#N)c[nH]c2n1	4070	4260	–	–	–	Kd [2]: 3690 nM
CSc1nc(-c2ccc(C)cc2C)c2c(C#N)n[nH]c2n1	5230	38000	–	–	–	–
COc1cc(Cl)c(-c2nc(SC)nc3[nH]cc(C#N)c23)cc1OCCN1CCC(F)(F)C1	12	–	–	47	–	–
CSc1nc(-c2ccc(F)cc2C)c2nc[nH]c2n1	12800	2300	–	–	–	Kd [2]: 2730 nM
CSc1nc(-c2ccc(F)cc2C)c2c(C(N)=O)c[nH]c2n1	> 200000	> 100000	–	–	–	–
CSc1nc(-c2ccc(F)cc2C)c2cc[nH]c2n1	> 200000	> 100000	–	–	–	–
CSc1nc(-c2ccc(C)cc2C)c2c(Br)c[nH]c2n1	> 200000	> 20000	–	–	–	–
COc1nc(-c2ccc(F)cc2C)c2c(C#N)c[nH]c2n1	628	2810	–	–	–	Kd [2]: 725 nM
CSc1nc(-c2ccc(C)cc2C)c2c(C#N)c[nH]c2n1	195	–	–	–	–	Kd [2]: 156 nM
COc1cc(Cl)c(-c2nc(SCC(=O)N(C)C)nc3[nH]cc(C#N)c23)cc1OC	< 1	–	32	34	30	AUC(0-inf) [6]: 297 ng·h/mL; IC50 [4]: > 30000 nM; microsomal CLint (UGT [7]): 4 µL/min/mg; Cmax [8]: 553 nM and 239 ng/mL; AUC(0-inf) [9]: 231 ng·h/mL; Kp [10]: 23.3; Cmax [11]: 12.5 µM and 5390 ng/mL; Tmax [12]: 15 min; Tmax [13]: 15 min; Kd [2]: < 3 nM; Cmax [14]: 158 nM and 68 ng/mL; AUC(0-inf) [15]: 6920 ng·h/mL; Kp [16]: 0.8; IC50 [5]: > 30000 nM; half-life [17]: 72 min; Tmax [18]: 15 min; half-life [19]: 84 min; half-life [20]: 144 min
CCN(CC)CCOc1nc(-c2cc(OC)c(Cl)cc2Cl)c2c(C#N)c[nH]c2n1	62	–	–	2010	–	–
CSc1nc(-c2ccc(C)cc2C)c2c(C)c[nH]c2n1	> 200000	19300	–	–	–	–

Further lines, with some results ahead:

Ki [1] [nM]	Kd [3] [nM]	GI50 (HCT-116) [nM]	GI50 (BT-474) [nM]	GI50 (MDA-MB-468) [nM]	Structure (SMILES)	further results
3	–	238	161	178	COc1cc(Cl)c(-c2nc(SCC(=O)NC(C)C)nc3[nH]cc(C#N)c23)cc1O	–
< 1	–	20	25	23	CCOc1cc(-c2nc(SCC(=O)NC3CC3)nc3[nH]cc(C#N)c23)c(Cl)cc1OC	–
< 1	–	40	44	64	CCNC(=O)CSc1nc(-c2cc(OCC)c(OC)cc2Cl)c2c(C#N)c[nH]c2n1	–
2	–	–	31	–	CCN(CC)CCOc1cc(-c2nc(SC)nc3[nH]cc(C#N)c23)c(Cl)cc1Cl	–
< 1	–	28	31	35	COc1cc(Cl)c(-c2nc(SCC(=O)N3CCC3)nc3[nH]cc(C#N)c23)cc1OC	–
< 1	–	117	128	152	COc1cc(Cl)c(-c2nc(SCC(=O)NC(C)(C)C)nc3[nH]cc(C#N)c23)cc1O	–
< 1	–	–	80	–	CCN(CC)CCSc1nc(-c2cc(OC)c(C#N)cc2Cl)c2c(C#N)c[nH]c2n1	–
5	–	98	136	178	COc1cc(Cl)c(-c2nc(SCC(=O)NCCF)nc3[nH]cc(C#N)c23)cc1OC	–
< 1	–	50	121	84	COc1cc(Cl)c(-c2nc(SCC(=O)NC(C)(C)C)nc3[nH]cc(C#N)c23)cc1OC	–
< 1	–	1160	102	236	COc1cc(Cl)c(-c2nc(SCC(=O)NC3CC3)nc3[nH]cc(C#N)c23)cc1O	–
< 1	–	42	56	33	CNC(=O)CSc1nc(-c2cc(OC)c(OC)cc2Cl)c2c(C#N)c[nH]c2n1	–
2	–	42	141	59	CCNC(=O)CSc1nc(-c2cc(OC)c(OC)cc2Cl)c2c(C#N)c[nH]c2n1	–
4	–	–	48	–	CSc1nc(-c2cc(OCCN3CCCC3)c(Cl)cc2Cl)c2c(C#N)c[nH]c2n1	–
3	–	–	31	–	COc1cc(Cl)c(-c2nc(SC)nc3[nH]cc(C#N)c23)cc1OCCN1CC[C@H](F)C1	–
7	–	–	26	–	CCN(CC)CCSc1nc(-c2cc(OC)c(OC)cc2Cl)c2c(C#N)c[nH]c2n1	–
2	–	728	85	183	COc1cc(Cl)c(-c2nc(SCC(=O)NCCF)nc3[nH]cc(C#N)c23)cc1O	–
< 1	–	–	72	–	CCN(CC)CCSc1nc(-c2cc(OC)c(Cl)cc2Cl)c2c(C#N)c[nH]c2n1	–
< 1	–	65	84	77	CCOc1cc(-c2nc(SCC(=O)NC(C)C)nc3[nH]cc(C#N)c23)c(Cl)cc1OC	–
< 1	–	60	69	62	COc1cc(Cl)c(-c2nc(SCC(=O)NC3CC3)nc3[nH]cc(C#N)c23)cc1OC	–
8	–	–	78	–	CCN(CC)CCOc1cc(-c2nc(SCC(=O)NC)nc3[nH]cc(C#N)c23)c(Cl)cc1Cl	IC50 [4]: 3140 nM; IC50 [5]: 17800 nM
< 1	–	81	81	102	COc1cc(Cl)c(-c2nc(SCC(=O)NC(C)C)nc3[nH]cc(C#N)c23)cc1OC	–
< 1	–	153	45	124	COc1cc(Cl)c(-c2nc(SCC(=O)NCC(F)(F)F)nc3[nH]cc(C#N)c23)cc1OC	–
< 1	–	172	21	28	COc1cc(Cl)c(-c2nc(SCC(=O)N3CCC3)nc3[nH]cc(C#N)c23)cc1O	–
< 1	–	131	20	23	COc1cc(Cl)c(-c2nc(SCC(=O)N(C)C)nc3[nH]cc(C#N)c23)cc1O	IC50 [4]: > 30000 nM; microsomal CLint (UGT [7]): 73 µL/min/mg; Cmax [8]: 25 nM and 11 ng/mL; hepatic extraction ratio at 0.5 h (UGT [21]): 0.8; AUC(0-t) at 2 h [22]: 41 ng·h/mL; Kp [10]: 2.6; Cmax [11]: 31 ng/mL and 72 nM; Tmax [13]: 15 min; AUC(0-t) at 2 h [23]: 16 ng·h/mL; IC50 [5]: > 30000 nM; Tmax [18]: 30 min
